Source: PubChem (several laboratories)
FAK inh – FAK (human) kinase inhibition. Q05397. biochemical FAK kinase activity assay. inhibition, %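 (tested at 7 µM)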. actives 0.84% (n = 97,000); in the data active means inhibition above about 19%;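 further: 0% = DMSO and 100% = reference compound high control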
ERa SRC1 pot – ER-alpha (human) coactivator binding potentiation; TR-FRET ERalpha-LBD/SRC-Cy5 coactivator binding, 2 h; 100 = basal binding, no effect; actives 1.3% (n = 86,000); P03372; coactivator binding (% of control), % at 25.6 µM; in the data active means activity above about 200%;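 further: binding measured in presence of low estradiol as agonist stimulus; 0% = peptide alone without receptor and 100% = receptor with peptide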
Smad3 FoxH1 inh – Smad3 (human) transcription factor binding inhibition | inhibition, % at 25 µM | actives 0.29% (n = 88,000) | TR-FRET Smad3/Dy647-FoxH1 peptide binding, europium anti-His;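 active means compounds that reduce the energy-transfer binding signal between the protein and its labelled peptide by more than half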;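 further: 0% = Smad3 plus labelled peptide maximal FRET and 100% = peptide-only background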
ERa SRC1 inh – blocks coactivator binding to human estrogen receptor alpha. P03372. TR-FRET ER-alpha LBD / SRC-1 peptide, estradiol-bound. inhibition, % at 25.6 µM. actives 1.7% (n = 86,000); in the data active means inhibition above about 50%;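 further: 0% = receptor plus peptide control and 100% = peptide only without receptor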
ERb SRC1 inh – ER-beta (human) coactivator binding inhibition | AID 633 | actives 1.3% (n = 86,000) | inhibition, % at 25.6 µM | Q92731 | TR-FRET ER-beta LBD / SRC1-Cy5 peptide binding; receptor agonist-loaded with 1 µM estradiol;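 active means compounds whose percent inhibition of the receptor-coactivator binding signal exceeds about 50% in the single-dose screen, limit read from the data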;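 further: 0% = receptor plus peptide wells without compound and 100% = peptide-only wells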
HIV Rev-RRE inh – disrupts HIV-1 Rev binding to RRE RNA; P05866; Rev peptide-RRE RNA binding, FRET; inhibition, % at 8 µM; actives 0.79% (n = 97,000); AID 704;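 active means inhibition above the screen-wide mean plus 3 SD, cut at about 35% in these data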;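 further: 0% = median DMSO wells and 100% = median Neomycin B control wells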
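Assay system: Labelled RRE RNA duplex and labelled Rev peptide | Times: 5 min preincubation and 15 min binding, 25 °C | Detection: FRET, ex 480 nm, em 540 and 671 nm | Evaluation: % inhibition of FRET ratio versus controls | Benchmarks: DMSO wells as 0% and neomycin B wells as 100% inhibition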
* marks the source's active call; other numbers are inactive results; / = no result shown; [ ] = remark or other dose. This is a sample that favours compounds with a hit; in the whole collection about 4% have one here.

SMILES	FAK inh	ERa SRC1 pot	Smad3 FoxH1 inh	ERa SRC1 inh	ERb SRC1 inh	HIV Rev-RRE inh
COc1ccc(NC(=O)CN(c2ccccc2)S(=O)(=O)N(C)C)cc1OC	0	69	-8	63*[fluorescence artefact?]	57*	3
O=Cc1cn(-c2ccccc2)nc1-c1cc2c(ccc3ccccc32)oc1=O	9	230*[fluorescence artefact?]	4	52*	38	7
Cc1ccc(S(=O)(=O)N2CCCCC2)cc1C(=O)Nc1ccc2cn[nH]c2c1	5	90	16	8	5	1
CC1=N[C@@](C)(COC(=O)[C@]2(C)N[C@](C)(CO)CO2)COC1=O	/	/	-1	/	/	/
Cc1cc(C)cc(NC(=O)NC2CCN(CC(=O)Nc3c(C)cc(C)cc3C)CC2)c1	0	124	0	-7	-6	8
COc1cc(OC)cc(C(=O)Nc2ccc(-n3cnnn3)c(C)c2)c1	-5	127	11	-6	-8	2
CC(NC(=O)Cn1c(=O)oc2cc(S(=O)(=O)N3CCCC3)ccc21)c1ccccc1 (stereo not given)	1	104	-11	6	5	3
O=C(Nc1ccc2nc(-c3ccco3)c(-c3ccco3)nc2c1)NC1CC1	92*	7	45	100*[fluorescence artefact?]	109*[fluorescence artefact?]	-57
O=C(O)C[C@H](Cc1ccc2c(c1)OCO2)C(=O)O	/	/	-11	/	/	/
CCOC(=O)C1=C(C)OC(N)=C(C#N)C1c1cc2cc(C)ccc2nc1N1CCCCC1 (stereo not given)	-1	318*[fluorescence artefact?]	7	14	32	17
CCS(=O)(=O)N1CCC(C(=O)NCCCN2CCCCCC2)CC1	4	920*[fluorescence artefact?]	10	-3	0	9
O=C(Nc1ccc2c(c1)OCO2)Nc1ccc(Br)cn1	3	228*	0	15	33	6
O=C(Nc1ccc2c(c1)CCC2)c1cc(S(=O)(=O)N2CCN(c3ccccc3)CC2)ccc1Cl	0	/	/	/	/	8
CCc1nnc(NC(=O)[C@@H](NC(=O)c2cccc(S(=O)(=O)N(CC)CC)c2)C(C)C)s1	0	/	/	/	/	7
CN1CCCC1CCNC1C2CC3CC(C2)CC1C3 (stereo not given)	-1	/	/	/	/	5
CCOC(=O)c1ccc(NC(=O)COc2cc(=O)n(CC)c3ccccc23)cc1	-6	890*[fluorescence artefact?]	-68	-66	-19	9
CN1C2C=C3C(C#N)=C(N)C(C#N)(C#N)[C@@H](c4cccs4)C3C1CC2 (stereo not given in full)	-1	105	5	-10	-2	16
COc1cc(C)cc2c(-c3c(O)cc(O)c4c3C[C@H](C)N[C@@H]4C)cc(-c3cc(-c4c(O)cc(O)c5c4C[C@H](C)N[C@@H]5C)c4cc(C)cc(OC)c4c3O)c(O)c12	/	/	4	/	/	/
c1ccc(SC(Sc2ccccc2)c2ccc3c(c2)OCO3)cc1	/	/	-6	/	/	/
COc1ccc(N2CCN(Cc3cc(=O)oc4cc(C)c(Cl)cc34)CC2)cc1	/	106	3	-27	-24	/
COc1ccc(C2=NOC(C(=O)NCc3ccc(F)cc3)C2)cc1OC (stereo not given)	2	67	6	70*[fluorescence artefact?]	34	10
Cc1cc(N2CCN(C(=O)c3ccco3)CC2)n2nc(C)c(-c3ccc(Cl)cc3)c2n1	/	282*	-4	55*[fluorescence artefact?]	55*[fluorescence artefact?]	/
O=C(Nc1cccc(Cl)c1)Nc1ccc2c(c1)OCO2	5	112	13	9	2	3
Clc1cc(Sc2ccc(Br)cc2)nnc1-c1ccccc1	9	/	/	/	/	8
Nc1c(C(=O)Nc2nccs2)sc2nc(-c3cccs3)cc(C(F)(F)F)c12	-1	/	/	/	/	104*[fluorescence artefact?]
SMILES	FAK inh	ERa SRC1 pot	Smad3 FoxH1 inh	ERa SRC1 inh	ERb SRC1 inh	HIV Rev-RRE inh
COc1ccc(-c2nc(Cn3c(SCc4ccc(C)cc4)nc4ccncc43)c(C)o2)cc1OC	-5	217*	3	42	36	-3
COc1cc2cc(C(c3nnnn3C3CCCC3)N3CCCCC3)c(=O)[nH]c2cc1OC (stereo not given)	0	119	11	-4	1	10
CCOC(=O)C1CSC(CC(=O)Nc2ccc(Cl)c(Cl)c2)C(=O)N1 (stereo not given)	-1	111	6	4	-2	11
CCCCNc1nc(SC)nc2nc[nH]c12	/	/	8	/	/	/
CN(c1ccccc1C(=O)Nc1ccc2c(c1)OCO2)S(C)(=O)=O	-4	62	-5	48	53*[fluorescence artefact?]	5
O=c1[nH]c(=S)[nH]c2c1CN(CCCN1CCOCC1)CN2	/	/	9	/	/	/
Cc1ccc(C)c2[nH]c(=O)c(C(c3nnnn3Cc3ccco3)N3CCc4ccccc4C3)cc12 (stereo not given)	2	220*[fluorescence artefact?]	5	19	31	18
O=S1(=O)OC(c2ccc(O)cc2)(c2ccc(O)cc2)c2ccccc21	/	/	97*	/	/	/
COc1cccc(C(=O)N2CCN(C(=O)c3cccc(F)c3)CC2)c1	2	131	-4	-15	-4	-2
